Experimental findings from BindingDB's records for doi:10.1016/j.bmc.2022.116974 (University of Maryland, 2022) are described below.

The target of this test is Galectin-3 (Homo sapiens, UniProt P17931). Briefly: Binding affinity to human galectin 3 by surface plasma resonance analysis. The procedure, abridged:
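Recombinant human Gal-3 amine-coupled to a CM5 chip (about 1000 RU) with an ethanolamine reference channel. Analytes were serially diluted in 0.01 M HEPES pH 7.4, 0.15 M NaCl and 0.005% P20, then run at 25 °C and 30 μL/min with 120 s association and 300 s dissociation, followed by 3 M MgCl2 regeneration. EC50 was taken from the fitted binding curve.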

pEC50: −log10 of the molar value.

Galectin-3, sequence (P17931 whole entry): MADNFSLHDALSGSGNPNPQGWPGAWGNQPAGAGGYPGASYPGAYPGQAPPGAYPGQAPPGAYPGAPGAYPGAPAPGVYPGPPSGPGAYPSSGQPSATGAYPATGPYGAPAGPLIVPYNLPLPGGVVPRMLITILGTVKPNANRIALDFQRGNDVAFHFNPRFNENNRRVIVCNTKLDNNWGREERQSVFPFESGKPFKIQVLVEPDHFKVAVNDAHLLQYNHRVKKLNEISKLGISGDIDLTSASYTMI

For `[N-]=[N+]=NCCOCCOCCO[C@@H]1O[C@H](CO)[C@@H](O[C@@H]2O[C@H](CO)[C@H](O)[C@H](O)[C@H]2O)[C@H](O)[C@H]1O`, the pEC50 (usually the negative decadic logarithm of the EC50, by convention in mol/L) is < 3.00. The same measure for `CC(=O)N[C@H]1[C@@H](OCCOCCOCCN=[N+]=[N-])O[C@H](CO)[C@H](O)[C@@H]1O[C@@H]1O[C@H](CO)[C@H](O)[C@H](O)[C@H]1O`: < 3.00; for `CC(=O)N[C@H]1[C@@H](OCCOCCOCCN=[N+]=[N-])O[C@H](CO)[C@H](O)[C@@H]1O`: < 3.00.
